According to ChEMBL document CHEMBL1158569, “Structure-activity relationships in a novel series of 7-substituted-aryl quinolines and 5-substituted-aryl benzothiazoles at the metabotropic glutamate receptor subtype 5” (Bioorg Med Chem, 2010):
The source made the active and inactive calls. No cut-off for these calls is given here.

What was measured:
[1] = molecular target: Glutamate NMDA receptor (Rattus norvegicus) (UniProt P35439+Q00959+Q00960+Q00961+Q62645+Q8VHN2+Q9R1M7); test: Displacement of [3H]MK801 from NMDA receptor in rat brain homogenate at 10 uM by scintillation counting; format: tissue-based
[2] = molecular target: T1, Metabotropic glutamate receptor 5 (Rattus norvegicus, UniProt P31424); test: Displacement of [3HMPEP from rat cloned mGluR5 expressed in HEK293T cells by scintillation counting; format: cell-based, HEK-293T
Procedure, shortened: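 Radioligand displacement with [3H]MPEP, run through the NIMH Psychoactive Drug Screening Program. Receptor source was rat brain membranes or HEK293-T cells transfected with cloned rat mGluR5 cDNA. Ki reported as ±SEM.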

[3] = molecular target: T1, Metabotropic glutamate receptor 5; test: Antagonist activity at rat mGluR5 expressed in HEK293A cells assessed as inhibition of glutamate-induced calcium flux preincubated for 140 secs before glutamate challenge by calcium fluorescence assay; format: functional, cell-based, HEK293-A
Procedure, shortened: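 Functional read-out was receptor-induced intracellular calcium release, detected by calcium fluorescence. A kinetic imaging plate reader recorded calcium levels simultaneously in every well of 384-well plates. IC50 reported as ±SEM.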

[4] = molecular target: Metabotropic glutamate receptor 1 (Homo sapiens) (UniProt Q13255); test: Inhibition of mGluR1 expressed in CHO cells at 10 uM; format: cell-based
[5] = molecular target: Metabotropic glutamate receptor 2 (Homo sapiens) (UniProt Q14416); test: Inhibition of mGluR2 expressed in CHO cells at 10 uM; format: cell-based
[6] = molecular target: Metabotropic glutamate receptor 6 (Homo sapiens) (UniProt O15303); test: Inhibition of mGluR6 expressed in CHO cells at 10 uM; format: cell-based
[7] = molecular target: Metabotropic glutamate receptor 8 (Homo sapiens) (UniProt O00222); test: Inhibition of mGluR8 expressed in CHO cells at 10 uM; format: cell-based
[8] = molecular target: Metabotropic glutamate receptor 4 (Homo sapiens) (UniProt Q14833); test: Inhibition of mGluR4 expressed in CHO cells at 10 uM; format: cell-based
[9] = molecular target: Metabotropic glutamate receptor 5 (Rattus norvegicus) (UniProt P31424); details: HEK293-A, 0.0001 to 100 uM

Chain of Metabotropic glutamate receptor 1 (Homo sapiens) (Q13255 19-1194 limits assumed): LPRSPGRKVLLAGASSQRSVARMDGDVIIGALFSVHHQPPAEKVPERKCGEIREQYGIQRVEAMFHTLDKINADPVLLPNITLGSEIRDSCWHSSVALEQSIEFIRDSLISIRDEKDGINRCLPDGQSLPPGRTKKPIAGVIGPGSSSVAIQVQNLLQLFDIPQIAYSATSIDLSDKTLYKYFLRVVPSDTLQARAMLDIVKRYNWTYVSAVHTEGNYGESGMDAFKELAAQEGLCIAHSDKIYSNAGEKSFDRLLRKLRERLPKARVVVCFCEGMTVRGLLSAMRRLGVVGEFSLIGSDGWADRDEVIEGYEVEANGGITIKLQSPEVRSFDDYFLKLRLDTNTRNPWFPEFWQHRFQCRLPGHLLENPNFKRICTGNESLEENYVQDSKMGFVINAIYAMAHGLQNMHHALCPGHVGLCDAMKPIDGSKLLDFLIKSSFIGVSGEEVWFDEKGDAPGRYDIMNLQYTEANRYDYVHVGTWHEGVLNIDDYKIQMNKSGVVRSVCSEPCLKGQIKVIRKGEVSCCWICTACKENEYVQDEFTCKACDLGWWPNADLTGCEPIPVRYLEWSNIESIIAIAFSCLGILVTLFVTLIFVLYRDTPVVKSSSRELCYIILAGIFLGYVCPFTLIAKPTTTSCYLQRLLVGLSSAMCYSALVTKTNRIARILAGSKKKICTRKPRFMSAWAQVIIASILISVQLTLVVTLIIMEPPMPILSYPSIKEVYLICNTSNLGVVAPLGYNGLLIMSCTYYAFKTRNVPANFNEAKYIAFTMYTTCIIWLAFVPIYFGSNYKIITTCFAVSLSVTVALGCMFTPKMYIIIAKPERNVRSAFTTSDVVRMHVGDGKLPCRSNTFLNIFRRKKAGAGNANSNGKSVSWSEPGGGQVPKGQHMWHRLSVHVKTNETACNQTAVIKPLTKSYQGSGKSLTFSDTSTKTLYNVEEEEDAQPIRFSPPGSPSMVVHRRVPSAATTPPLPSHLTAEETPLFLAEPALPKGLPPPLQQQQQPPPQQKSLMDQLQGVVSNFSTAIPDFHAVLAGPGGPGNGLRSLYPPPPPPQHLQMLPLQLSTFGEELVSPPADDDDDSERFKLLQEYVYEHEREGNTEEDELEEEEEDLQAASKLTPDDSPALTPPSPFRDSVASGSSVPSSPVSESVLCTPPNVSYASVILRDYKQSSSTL
Chain of Metabotropic glutamate receptor 6 (Homo sapiens) (O15303 whole entry): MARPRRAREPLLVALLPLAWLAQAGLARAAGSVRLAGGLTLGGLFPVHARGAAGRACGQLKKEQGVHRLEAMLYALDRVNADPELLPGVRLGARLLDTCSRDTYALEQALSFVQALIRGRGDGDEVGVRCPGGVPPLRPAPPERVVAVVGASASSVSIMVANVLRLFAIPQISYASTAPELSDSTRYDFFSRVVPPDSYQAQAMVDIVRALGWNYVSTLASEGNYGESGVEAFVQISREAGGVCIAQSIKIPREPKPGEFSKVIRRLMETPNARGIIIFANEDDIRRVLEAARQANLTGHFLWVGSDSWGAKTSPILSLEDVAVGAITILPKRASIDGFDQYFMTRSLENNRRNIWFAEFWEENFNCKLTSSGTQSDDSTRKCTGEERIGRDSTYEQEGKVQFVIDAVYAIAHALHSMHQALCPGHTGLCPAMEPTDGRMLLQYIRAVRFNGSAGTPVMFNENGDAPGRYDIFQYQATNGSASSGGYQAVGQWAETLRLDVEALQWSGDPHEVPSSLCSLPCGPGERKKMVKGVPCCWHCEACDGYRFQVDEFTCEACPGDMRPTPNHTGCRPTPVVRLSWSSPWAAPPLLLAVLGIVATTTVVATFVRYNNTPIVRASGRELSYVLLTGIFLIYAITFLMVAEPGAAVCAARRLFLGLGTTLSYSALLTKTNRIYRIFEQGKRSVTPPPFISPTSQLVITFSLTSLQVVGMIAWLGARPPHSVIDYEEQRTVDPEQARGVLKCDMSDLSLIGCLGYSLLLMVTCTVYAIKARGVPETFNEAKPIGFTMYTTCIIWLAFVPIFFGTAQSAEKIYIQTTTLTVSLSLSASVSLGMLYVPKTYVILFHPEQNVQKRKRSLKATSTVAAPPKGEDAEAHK
T1 sequence (P31424 whole entry): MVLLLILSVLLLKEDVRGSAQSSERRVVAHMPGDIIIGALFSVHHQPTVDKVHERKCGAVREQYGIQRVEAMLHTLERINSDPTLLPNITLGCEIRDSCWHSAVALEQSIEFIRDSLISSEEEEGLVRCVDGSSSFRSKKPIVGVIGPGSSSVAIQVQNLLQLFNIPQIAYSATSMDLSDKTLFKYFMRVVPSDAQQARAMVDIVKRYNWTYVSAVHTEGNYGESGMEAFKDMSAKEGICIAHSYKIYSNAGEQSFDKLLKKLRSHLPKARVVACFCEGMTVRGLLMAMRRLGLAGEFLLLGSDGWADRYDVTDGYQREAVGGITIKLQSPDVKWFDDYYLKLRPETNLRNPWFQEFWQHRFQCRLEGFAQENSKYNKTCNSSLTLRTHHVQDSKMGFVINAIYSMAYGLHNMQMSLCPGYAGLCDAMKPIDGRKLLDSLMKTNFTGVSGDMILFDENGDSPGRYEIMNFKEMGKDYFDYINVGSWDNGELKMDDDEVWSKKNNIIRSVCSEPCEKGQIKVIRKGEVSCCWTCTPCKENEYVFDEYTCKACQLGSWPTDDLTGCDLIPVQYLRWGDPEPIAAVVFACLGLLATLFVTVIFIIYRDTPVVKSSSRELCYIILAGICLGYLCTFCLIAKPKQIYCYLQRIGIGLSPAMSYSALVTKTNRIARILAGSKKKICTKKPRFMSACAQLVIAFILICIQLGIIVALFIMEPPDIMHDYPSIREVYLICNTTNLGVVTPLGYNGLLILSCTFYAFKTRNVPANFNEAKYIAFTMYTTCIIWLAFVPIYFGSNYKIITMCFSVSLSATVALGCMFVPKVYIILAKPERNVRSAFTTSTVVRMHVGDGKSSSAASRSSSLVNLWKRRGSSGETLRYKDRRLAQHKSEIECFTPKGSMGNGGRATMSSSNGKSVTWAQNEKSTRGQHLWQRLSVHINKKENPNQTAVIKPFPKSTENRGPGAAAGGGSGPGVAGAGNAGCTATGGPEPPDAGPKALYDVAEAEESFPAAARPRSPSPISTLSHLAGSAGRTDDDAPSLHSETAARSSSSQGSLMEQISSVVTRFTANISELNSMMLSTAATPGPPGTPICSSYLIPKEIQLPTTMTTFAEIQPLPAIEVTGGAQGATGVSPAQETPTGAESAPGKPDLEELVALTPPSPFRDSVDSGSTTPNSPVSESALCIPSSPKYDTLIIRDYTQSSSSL
Chain of Metabotropic glutamate receptor 2 (Homo sapiens) (Q14416 19-872 limits assumed): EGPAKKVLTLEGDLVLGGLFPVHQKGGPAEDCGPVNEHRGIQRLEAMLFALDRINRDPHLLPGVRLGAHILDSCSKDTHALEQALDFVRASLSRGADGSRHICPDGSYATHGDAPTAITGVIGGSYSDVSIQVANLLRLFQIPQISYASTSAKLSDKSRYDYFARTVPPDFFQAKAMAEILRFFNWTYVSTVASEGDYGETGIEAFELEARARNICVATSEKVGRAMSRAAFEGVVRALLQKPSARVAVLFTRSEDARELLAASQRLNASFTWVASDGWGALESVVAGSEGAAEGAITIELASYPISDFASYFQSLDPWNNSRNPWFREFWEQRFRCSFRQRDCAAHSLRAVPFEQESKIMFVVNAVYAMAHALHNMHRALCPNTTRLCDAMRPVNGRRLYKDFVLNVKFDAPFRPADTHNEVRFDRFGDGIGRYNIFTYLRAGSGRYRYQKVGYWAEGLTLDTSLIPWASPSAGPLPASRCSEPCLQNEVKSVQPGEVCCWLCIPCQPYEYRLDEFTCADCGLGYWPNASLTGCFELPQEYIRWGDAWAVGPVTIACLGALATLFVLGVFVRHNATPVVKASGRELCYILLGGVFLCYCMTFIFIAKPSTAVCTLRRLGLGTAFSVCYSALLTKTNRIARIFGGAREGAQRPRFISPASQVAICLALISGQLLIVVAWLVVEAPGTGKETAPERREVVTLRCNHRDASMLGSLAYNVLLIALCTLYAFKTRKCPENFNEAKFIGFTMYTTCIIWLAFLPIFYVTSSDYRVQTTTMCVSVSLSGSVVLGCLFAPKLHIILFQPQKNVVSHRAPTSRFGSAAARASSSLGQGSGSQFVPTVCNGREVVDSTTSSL
Chain of Metabotropic glutamate receptor 8 (Homo sapiens) (O00222 whole entry): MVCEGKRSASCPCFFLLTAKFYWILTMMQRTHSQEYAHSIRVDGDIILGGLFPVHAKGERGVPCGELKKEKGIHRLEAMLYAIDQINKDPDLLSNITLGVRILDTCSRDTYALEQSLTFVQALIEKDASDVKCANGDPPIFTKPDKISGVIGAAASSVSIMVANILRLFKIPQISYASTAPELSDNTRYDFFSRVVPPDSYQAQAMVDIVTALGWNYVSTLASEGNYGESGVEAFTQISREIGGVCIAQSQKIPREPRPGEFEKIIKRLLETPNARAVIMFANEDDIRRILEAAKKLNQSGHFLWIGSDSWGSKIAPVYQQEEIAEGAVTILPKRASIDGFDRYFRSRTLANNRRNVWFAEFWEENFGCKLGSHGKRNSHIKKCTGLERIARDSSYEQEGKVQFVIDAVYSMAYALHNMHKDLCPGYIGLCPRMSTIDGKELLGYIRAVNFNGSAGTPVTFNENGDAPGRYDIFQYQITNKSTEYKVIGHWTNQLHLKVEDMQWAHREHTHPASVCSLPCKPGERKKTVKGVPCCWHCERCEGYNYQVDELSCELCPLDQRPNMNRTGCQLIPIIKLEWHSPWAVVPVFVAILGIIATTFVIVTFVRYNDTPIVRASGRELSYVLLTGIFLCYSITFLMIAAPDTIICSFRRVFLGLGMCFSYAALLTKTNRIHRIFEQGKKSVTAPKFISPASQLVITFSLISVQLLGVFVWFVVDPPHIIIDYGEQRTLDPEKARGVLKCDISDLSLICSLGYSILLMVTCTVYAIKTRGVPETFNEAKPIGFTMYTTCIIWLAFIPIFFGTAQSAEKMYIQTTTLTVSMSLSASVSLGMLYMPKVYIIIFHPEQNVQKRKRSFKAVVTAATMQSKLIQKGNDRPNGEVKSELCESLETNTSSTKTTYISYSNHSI

SMILES: Cc1ccc2ccc(-c3cnc(-c4ccccc4)c(C#N)c3)cc2n1
- Activity [1]: inactive
- Ki [2]: 97 nM
- IC50 [3]: 81 nM
- inhibition [4]: < 50%
- inhibition [5]: < 50%
- inhibition [6]: < 50%
- inhibition [7]: < 50%
- inhibition [8]: < 50%

SMILES: Cc1cccc(C#Cc2cncc(C#N)c2)n1
- Activity [1]: inactive
- Ki [2]: 1.5 nM
- IC50 [3]: 13 nM
- inhibition [4]: < 50%
- inhibition [5]: < 50%
- inhibition [6]: < 50%
- inhibition [7]: < 50%
- inhibition [8]: < 50%

SMILES: Cc1nc2cc(-c3ccc(OS(=O)(=O)C(F)(F)F)c(C#N)c3)ccc2s1
- Activity [1]: inactive
- Ki [2]: 862 nM
- IC50 [3]: 7840 nM
- inhibition [4]: < 50%
- inhibition [5]: < 50%
- inhibition [6]: < 50%
- inhibition [7]: < 50%
- inhibition [8]: < 50%

SMILES: Cc1nc(C#Cc2cccnc2)cs1
- Activity [1]: inactive
- inhibition [4]: < 50%
- inhibition [5]: < 50%
- inhibition [6]: < 50%
- inhibition [7]: < 50%
- inhibition [8]: < 50%

SMILES: Cc1ccc2ccc(-c3ccc(O)c(C#N)c3)cc2n1
- Activity [1]: inactive
- Ki [2]: > 10000 nM
- IC50 [3]: > 10000 nM
- inhibition [4]: < 50%
- inhibition [5]: < 50%
- inhibition [6]: < 50%
- inhibition [7]: < 50%
- inhibition [8]: < 50%

SMILES: Cc1nc2cc(-c3ccc(OCc4ccccc4)c(C#N)c3)ccc2s1
- Activity [1]: inactive
- Ki [2]: 7130 nM
- IC50 [3]: > 10000 nM
- inhibition [4]: < 50%
- inhibition [5]: < 50%
- inhibition [6]: < 50%
- inhibition [7]: < 50%
- inhibition [8]: < 50%

SMILES: Cc1ccc2ccc(-c3ccc(-c4ccccc4)c(C#N)c3)cc2n1
- Activity [1]: inactive
- Ki [2]: 97 nM
- IC50 [3]: 1250 nM
- inhibition [4]: < 50%
- inhibition [5]: < 50%
- inhibition [6]: < 50%
- inhibition [7]: < 50%
- inhibition [8]: < 50%

SMILES: Cc1nc2cc(-c3cccc(C#N)c3)ccc2s1
- Activity [1]: inactive
- inhibition [4]: < 50%
- inhibition [5]: < 50%
- inhibition [6]: < 50%
- inhibition [7]: < 50%
- inhibition [8]: < 50%

SMILES: Cc1ccc2ccc(-c3ccc(-c4ccc(F)cc4)c(C#N)c3)cc2n1
- Activity [1]: inactive
- Ki [2]: 64 nM
- IC50 [3]: 692 nM
- inhibition [4]: < 50%
- inhibition [5]: < 50%
- inhibition [6]: < 50%
- inhibition [7]: < 50%
- inhibition [8]: < 50%

SMILES: Cc1ccc2ccc(-c3ccc(-c4cccnc4)c(C#N)c3)cc2n1
- Activity [1]: inactive
- Ki [2]: 730 nM
- IC50 [3]: 1340 nM
- inhibition [4]: < 50%
- inhibition [5]: < 50%
- inhibition [6]: < 50%
- inhibition [7]: < 50%
- inhibition [8]: < 50%

SMILES: Cc1nc2cc(-c3ccc(-c4ccc(F)cc4)c(C#N)c3)ccc2s1
- Activity [1]: inactive
- Ki [2]: 4680 nM
- IC50 [3]: > 10000 nM
- inhibition [4]: < 50%
- inhibition [5]: < 50%
- inhibition [6]: < 50%
- inhibition [7]: < 50%
- inhibition [8]: < 50%

SMILES: COCOc1ccc(-c2ccc3ccc(C)nc3c2)cc1C#N
- Activity [1]: inactive
- Ki [2]: 596 nM
- IC50 [3]: 294 nM
- inhibition [4]: < 50%
- inhibition [5]: < 50%
- inhibition [6]: < 50%
- inhibition [7]: < 50%
- inhibition [8]: < 50%

SMILES: Cc1ccc2ccc(-c3ccc(OCc4ccccc4)c(C#N)c3)cc2n1
- Activity [1]: inactive
- Ki [2]: 1040 nM
- IC50 [3]: > 10000 nM
- inhibition [4]: < 50%
- inhibition [5]: < 50%
- inhibition [6]: < 50%
- inhibition [7]: < 50%
- inhibition [8]: < 50%

SMILES: Cc1ccc2ccc(-c3ccc(Cl)cc3C#N)cc2n1
- Activity [1]: inactive
- Ki [2]: 4720 nM
- IC50 [3]: 9150 nM
- inhibition [4]: < 50%
- inhibition [5]: < 50%
- inhibition [6]: < 50%
- inhibition [7]: < 50%
- inhibition [8]: < 50%

SMILES: Cc1ccc2ccc(-c3cnc(Cl)c(C#N)c3)cc2n1
- Activity [1]: inactive
- Ki [2]: > 10000 nM
- IC50 [3]: 3310 nM
- inhibition [4]: < 50%
- inhibition [5]: < 50%
- inhibition [6]: < 50%
- inhibition [7]: < 50%
- inhibition [8]: < 50%
- inhibition [9]: 50%
